Test results published in ChEMBL document CHEMBL4513216, “Probing the Open Global Health Chemical Diversity Library for Multistage-Active Starting Points for Next-Generation Antimalarials” (ACS Infect Dis, 2020).

Test: Toxicity liver stage against HepG2, at 10uM
Assay type: cell-based
Design: test concentration 10 uM, cell line HepG2-A16-CD81EGFP
Settings: human, HepG2-A16-CD81EGFP cells; read-out: INHIBITION
Summary of the method: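 Uninfected HepG2-A16-CD81EGFP cells, 3 × 10^3 per well, 1536-well, plated on prespotted compound at 10 μM final, parasite-free screening media added to match infected plates; puromycin 10 μM positive, DMSO 0.5% negative; run in parallel with 48 h PbLuc assay at 37 °C, 5% CO2; viability by CellTiter-Glo luminescence, normalized to controls.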

Structure (SMILES)	cytotoxicity at 10 µM [%]
Cc1nc(C)c(CN2CCOC[C@H](Oc3ccc(S(C)(=O)=O)cc3)C2)s1	5.25
CC(C)CC(NC(=O)c1ccco1)c1nnc2ccccn12 (centres undefined)	-6.21
CN(Cc1ccccc1)CC1CC2(CO1)CN(c1nncs1)C2 (centres undefined)	13.7
CS(=O)(=O)N1CCCC12CCCN(C(=O)c1ccnnc1)C2 (centres undefined)	-143
O=C1CCCN1Cc1ncn2c1CN(C(=O)C1CC=CC1)CCC2	6.4
Cc1nccc([C@@H]2C[C@@H]3CCN(S(=O)(=O)N(C)C)C[C@H]3O2)n1	-3.38
CNC(=O)[C@@]12CCC3(CCN(C(=O)C(C)C)CC3)[C@@H]1CN(S(C)(=O)=O)C2	3.89
c1ccc(NCc2cn3c(n2)CN(Cc2nccs2)CC3)nc1	10.4
CNC(=O)N1CCN(C(=O)N(C)C)CC2(CC(=O)N(C)C2)C1 (centres undefined)	4.9
CC(O)CNC(=O)CCc1nc2ncccc2[nH]1 (centres undefined)	-3.5
COc1ccc(C(=O)NCCCn2ccnc2)c(OC)n1	4.99
O=c1nc(SCc2ccncc2)c2c(n1CCO)CCCC2	-23.8
CCn1nccc1CNc1[nH]cnc2nc(C)nc1-2	-12
CSc1nc2ccsc2c(=O)n1CC(=O)N(C)C1CCCCC1	0.773
C=Cn1cc(CN2CCN(CC3(c4ccccc4)CC3)CC2)c(C)n1	1.78
CC(C)(C)Nc1c(C2CCN(C(=O)C3CC3)CC2)nc2ccccn12	4.58
Cc1cc(C(F)(F)F)n2nc(C3CCCN(S(C)(=O)=O)C3)cc2n1 (centres undefined)	1.49
Cc1cc(N2CCCC(c3n[nH]c4ncccc34)C2)ncn1 (centres undefined)	-3.22
O=S(=O)(c1ccccc1F)N1CCCCC1c1cc[nH]n1 (centres undefined)	1.22
CNc1ccc(CC2CCCN(C(=O)c3scnc3C)C2)nn1 (centres undefined)	-10.4
CC(C)c1cc(Br)ccc1NC(=O)NC(C)(CO)CO	9.83
CN(CC(C)(CO)CO)C(=O)Nc1cc(Cl)cc(Cl)c1	0.0988

Structure (SMILES)	cytotoxicity at 10 µM [%]
CC(CO)NS(=O)(=O)c1cccc(C(C)C)c1 (centres undefined)	-20
CC(C)(CNC(=O)C1(c2cccc(Br)c2)CCOCC1)C(=O)O	2.9
CCc1ncc2c(n1)CN(Cc1nc(-c3ccco3)oc1C)CC2	6.15
Cc1noc(C)c1CN(C)C(=O)C1CCCc2ccccc21 (centres undefined)	2.45
CN1CCC(NC(=O)c2cc(F)cc(Cl)c2O)C1=O (centres undefined)	3.09
COc1cc(NCCNC(=O)c2cscc2C)cc(OC)c1	1.6
CC(Cc1cccc(F)c1)C(=O)NS(=O)(=O)c1ccc2c(c1)OCCO2 (centres undefined)	9.83
O=C(NCc1nncn1C1CC1)C1(c2ccc(F)cc2)CCOCC1	-10.4
N#Cc1c(Cl)nsc1NCc1ccc(N2CCCC(C(N)=O)C2)cc1 (centres undefined)	-9.65
COc1c(CNCc2ccccc2-n2ccnc2)c(C)nn1C	18.7
Cc1cccc(NC(=O)CN(C)C(=O)c2ccc(OC(C)C)nc2)n1	-8.99
CC(C)Oc1ncc(C(=O)N2CCC(N(C)C)CC2)cc1Cl	-4.09
CCN1CCN(C(=O)c2scnc2C)CC1	11.7
COc1ccc(CNC(=O)NCC(=O)NC2CC2)c(C(F)(F)F)c1	6.41
COC1CCCN(C(=O)NCC(F)F)C1 (centres undefined)	7.51
Cc1nn(CC(C)C)c(N(C)C)c1CNCCS(C)(=O)=O	6.59
Cn1ccc(C(=O)N(CC(F)F)c2cccc(Cl)c2)cc1=O	0.541
O=C1CN(C(=O)C2CCOC2)CCN1Cc1ccc(Cl)cc1 (centres undefined)	-150
CN(CC(=O)N1CCCC1c1ccccn1)Cc1ccccc1 (centres undefined)	-0.51
CCc1cc(CNC(=O)Nc2cc(F)ccc2N2CCCCC2)on1	-18.9
O=C(CN1CCSC2(CCCCC2)C1)NCC(F)(F)F	-6.4
CS(=O)(=O)CCCNCc1c(Cl)cccc1N1CCCC1	1.18

Structure (SMILES)	cytotoxicity at 10 µM [%]
Cc1cccc(-c2nnc(C(C)N3CCn4c(C)nnc4C3)o2)c1 (centres undefined)	0.131
Cc1csc(C(C#N)C(=O)NCc2cccnc2)n1 (centres undefined)	9.6
COCCC(=O)NC(C)(C(N)=O)c1cccc(Cl)c1 (centres undefined)	17.7
COCCNC(=O)CSc1nnc(OC(C)C)s1	-5.7
Cc1n[nH]c(C)c1C1CCCN1C(=O)NCCSC(C)(C)C (centres undefined)	-11
COCCN1CCC2(CC1)CC(c1cccnc1)C(=O)N2C (centres undefined)	7.26
Cc1cc(C(=O)NCC2OCCc3cn(CC4CC4)nc32)c(C)[nH]1 (centres undefined)	3.42
CN1C(=O)CC(c2cnn(C)c2)C12CCN(C(=O)c1cccn1C)CC2 (centres undefined)	-74
CC(C)[C@@H]1CN(c2ccc(C(F)(F)F)cn2)C[C@H]1NS(C)(=O)=O	8.46
CC(=O)N[C@@H]1CN(C(=O)c2ccoc2)C[C@H]1c1ccc(C)cc1	16.2
COC(=O)CNc1ccc(-c2nc(Cc3ccc(OC)cc3)no2)cn1	1.06
Cc1nccc(N[C@H]2CN(CCC(=O)NC3CCCC3)C[C@@H]2C2CC2)n1	-4.57
CCn1c(N)nc2cc(C(=O)N3Cc4ccccc4C3)cnc21	-8.51
CN1CCCN(c2nc(C3CCCC3)nc3c2cnn3C)CC1	-3.9
COCc1c(C(=O)N2CCCC(C(=O)c3nccn3C)C2)noc1C (centres undefined)	15.8
CC(C)=CCN1CCN(Cc2cc(C)n[nH]2)CC1CCO (centres undefined)	1.96
COCCN(Cc1c(C)nn(C)c1C)C(=O)C1COc2ccccc2C1 (centres undefined)	-3.87
Cc1cc2[nH]c(=O)oc2cc1S(=O)(=O)N1C[C@@H](N(C)C)[C@H](C(C)C)C1	0.234
CC(C)N(CCO)C(=O)C1CCC(=O)N(CCc2ccc(Cl)cc2)C1 (centres undefined)	-8.27
CC(C)(C)c1csc(CNC(=O)C2NCCc3[nH]cnc32)n1 (centres undefined)	-2.65
CN(CCCc1nccn1C)c1nccc(N2CCC(O)C2)n1 (centres undefined)	10.2
CCN1CC(CN(C)Cc2nc(-c3ccc(F)cc3F)oc2C)CC1=O (centres undefined)	-6.64

Structure (SMILES)	cytotoxicity at 10 µM [%]
Cn1cc(-c2ccnc(NCC3CCCCO3)n2)cn1 (centres undefined)	-131
CN(Cc1cc2cc(F)ccc2[nH]1)C(=O)C1CC(=O)N(C2CCCC2)C1 (centres undefined)	-3.26
CSCCCN1C[C@H](NC(=O)c2cc(C3CC3)on2)[C@@H](C2CC2)C1	2.72
Cc1ccc(OC2(C(=O)O)CCN(C(=O)c3cc(C)oc3C)CC2)cn1	0.0255
C[C@@H]1CN(c2cc(N3CCC(O)CC3)ncn2)C[C@@]1(O)C1CCC1	-5.73
COc1ccc([C@@H]2CN(C(=O)CCc3cc(Cl)no3)C[C@H]2N(C)C)cc1	6.1
COc1ccc(Cl)cc1-n1c(COC(C)C)n[nH]c1=O	-7.5
CC(=O)Nc1ncc(S(=O)(=O)N2CCN(C3CCCCC3)CC2)s1	-4.5
COCC(=O)N1CCC(C(=O)Nc2ccc(C(C)=O)cc2)CC1	1.73
CC(C)c1nc(CN(C)C(=O)CNS(=O)(=O)c2cccs2)cs1	-6.46
CC(C)C(NC(N)=O)C(=O)N1CCN(c2ccccc2Cl)C(=O)C1 (centres undefined)	-1.56
O=C(CN1CCCCCC1)NCc1cccnc1Oc1ccccc1	-11.1
Cc1ccc(OCc2occc2C(=O)N2CC[C@H](CO)[C@@H](O)C2)cc1	14.3
CCc1nnsc1C(=O)N1CCCC(COc2ccc(F)cc2)C1 (centres undefined)	-155
COCC(=O)N1Cc2cnc(Cc3ccc(OC)cc3)nc2C1	-15.8
CNC(=O)c1cccc(C2CNCCN2C)c1 (centres undefined)	2.91
Cc1cc(CN2CCN(c3ccc4nncn4n3)C(C)C2)on1 (centres undefined)	6.91
O=C(NCCNc1ncccn1)C1CCCC1	-22.9
COc1cccc(N2CCC(CNCc3cccc(C#N)c3)C2)c1 (centres undefined)	-15.3
CC(C)n1cc(CN2CCCN(C(=O)C(C)n3cncn3)CC2)cn1 (centres undefined)	-16.2
Cc1cnn(C2CCCN(C(=O)CCc3ccncc3)C2)c1 (centres undefined)	-10.7
CC(C)n1cc(CN2CCCN(C(=O)C3CCCN3C)CC2)cn1 (centres undefined)	-10

Structure (SMILES)	cytotoxicity at 10 µM [%]
Cc1ccc(C)n1C(C)C(=O)N1CCCN(Cc2cscn2)CC1 (centres undefined)	-8.36
CCN(CC1CCCO1)C(=O)Nc1cccc(Cl)c1OC (centres undefined)	-21.4
CC(=O)Nc1nc(C(=O)N2CCCC2c2ccc(Br)cc2)cs1 (centres undefined)	-18.4
O=C1NCC(C(=O)Nc2ncc(Cc3ccc(F)cc3)s2)N1 (centres undefined)	0.639
O=S(=O)(C1CC1)N1C[C@@H]2COC[C@]2(COc2ccccn2)C1	5.57
Cn1cc(N2CC3(CCN(Cc4nccs4)CC3)OCC2=O)cn1	5.86
CCc1ccc(CN2C[C@H](OCC(=O)N(C)C)[C@H]3COC[C@H]32)o1	2.46
Cc1ccc(CN2CCc3c(CN4CCCC4)n[nH]c3C2)s1	4.41
CS(=O)(=O)N[C@@H]1CN(Cc2ccncc2)C[C@@H]2CCCO[C@@H]21	13.1
O=C(c1ccnnc1)N1CCN2C[C@H](OCc3cccnc3)C[C@H]2C1	-72.4
CN(C)C(=O)C1CCN(C2CCN(CC3CCC3)CC2)CC1	2.82
CCN1C[C@@H]2[C@@H](OC)CCN(S(=O)(=O)c3cccnc3)[C@@H]2C1	-77
c1ccc(COC[C@H]2CC[C@H]3[C@H](CCN3c3ncccn3)O2)nc1	-78
COc1ccc(CN2CCn3c(C(=O)N(C)C)cnc3C2)cc1	-69.6
CCOCC1CN(C(=O)Cc2ccccn2)Cc2c1cnn2C (centres undefined)	-72
c1csc(CN2C[C@H](OCC3CCOCC3)[C@H]3COC[C@H]32)n1	-3.76
CC(C)(C)c1n[nH]cc1CNCC1CCN(C2CC2)C1 (centres undefined)	2.16
CC(C)c1nn(C)c(Cl)c1CNCC(=O)N1CCN(C)CC1	2.2
c1ccc2c(c1)SCCC2NCc1ccc(N2CCOCC2)cc1 (centres undefined)	-4.86
Cc1noc(C)c1CN1CC[C@H]2O[C@@H](C(=O)N3CCCC3)CC[C@H]21	3.35
COCCNc1nc(C)nc2c1CCN(CC1CCC(N)CC1)CC2 (centres undefined)	-2.84
